Laboratory results from ChEMBL document CHEMBL3774311, “Synthesis and in vitro antitumour activity of tiazofurin analogues with nitrogen functionalities at the C-2' position” (Eur J Med Chem, 2016).

Tests used:
K562 [1] = assay: Antiproliferative activity against human K562 cells after 72 hrs by MTT assay; type: functional, cell-based
Summary of the method: (§1)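 Human tumour lines and MRC-5 foetal lung fibroblasts (normal-cell comparator) exposed to compounds for 72 h; viability read by standard MTT assay. IC50 taken as concentration inhibiting growth by 50% versus untreated control; means of three independent experiments, coefficients of variation under 10%.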

[2] = Antiproliferative activity against human HL60 cells after 72 hrs by MTT assay; type: functional, cell-based, HL-60; summary of the method: as §1
Raji = assay: Antiproliferative activity against human Raji cells after 72 hrs by MTT assay; type: functional, cell-based; settings: raji; summary of the method: as §1
HeLa = assay: Antiproliferative activity against human HeLa cells after 72 hrs by MTT assay; type: functional, cell-based; settings: hela; summary of the method: as §1
K562 [3] = assay: Induction of cell cycle arrest in human K562 cells assessed as accumulation at Sub-G1 phase after 24 hrs by propidium iodide staining-based flow cytometry (reference value: 1.05%); type: functional
Summary of the method: (§2)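 Exponentially growing K562 cells treated 24 or 72 h; cells stained with propidium iodide and cell-cycle distribution (sub-G1, G0/G1, S, G2/M, %) measured by flow cytometry; untreated cells as control.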

K562 [4] = assay: Induction of cell cycle arrest in human K562 cells assessed as accumulation at Sub-G1 phase after 72 hrs by propidium iodide staining-based flow cytometry (reference value: 3.04%); type: functional; summary of the method: as §2
K562 [5] = assay: Induction of cell cycle arrest in human K562 cells assessed as accumulation at G0/G1 phase after 24 hrs by propidium iodide staining-based flow cytometry (reference value: 36.28%); type: functional; summary of the method: as §2
K562 [6] = assay: Induction of cell cycle arrest in human K562 cells assessed as accumulation at G0/G1 phase after 72 hrs by propidium iodide staining-based flow cytometry (reference value: 45.92%); type: functional; summary of the method: as §2
K562 [7] = assay: Induction of cell cycle arrest in human K562 cells assessed as accumulation at S phase after 24 hrs by propidium iodide staining-based flow cytometry (reference value: 48.38%); type: functional; summary of the method: as §2
K562 [8] = assay: Induction of cell cycle arrest in human K562 cells assessed as accumulation at S phase after 72 hrs by propidium iodide staining-based flow cytometry (reference value: 35.73%); type: functional; summary of the method: as §2
K562 [9] = assay: Induction of cell cycle arrest in human K562 cells assessed as accumulation at G2/M phase after 24 hrs by propidium iodide staining-based flow cytometry (reference value: 14.29%); type: functional; summary of the method: as §2
K562 [10] = assay: Induction of cell cycle arrest in human K562 cells assessed as accumulation at G2/M phase after 72 hrs by propidium iodide staining-based flow cytometry (reference value: 15.31%); type: functional; summary of the method: as §2
K562 [11] = assay: Induction of specific apoptosis in human K562 cells after 24 hrs by annexin V-FITC/propidium iodide staining based flow cytometry; type: functional; parameters: concentration or dose not given beside the values
Summary of the method: (§3)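 K562 cells treated 24 or 72 h, double-stained with Annexin V-FITC/PI and analysed by flow cytometry to give percentages of live, apoptotic and necrotic cells; apoptotic and necrotic responses expressed as specific apoptosis or specific necrosis (%).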

K562 [12] = assay: Induction of specific apoptosis in human K562 cells after 72 hrs by annexin V-FITC/propidium iodide staining based flow cytometry; type: functional; parameters: concentration or dose not given beside the values; summary of the method: as §3
K562 [13] = assay: Induction of specific necrosis in human K562 cells after 24 hrs by annexin V-FITC/propidium iodide staining based flow cytometry; type: functional; parameters: concentration or dose not given beside the values; summary of the method: as §3
K562 [14] = assay: Induction of specific necrosis in human K562 cells after 72 hrs by annexin V-FITC/propidium iodide staining based flow cytometry; type: functional; parameters: concentration or dose not given beside the values; summary of the method: as §3
K562 [15] = assay: Induction of apoptosis in human K562 cells assessed as necrotic cells after 24 hrs by annexin V-FITC/propidium iodide staining based flow cytometry (reference value: 1.50%); type: functional; summary of the method: as §3
K562 [16] = assay: Induction of apoptosis in human K562 cells assessed as late apoptotic cells after 24 hrs by annexin V-FITC/propidium iodide staining based flow cytometry (reference value: 4.58%); type: functional; summary of the method: as §3
K562 [17] = assay: Induction of apoptosis in human K562 cells assessed as living cells after 24 hrs by annexin V-FITC/propidium iodide staining based flow cytometry (reference value: 85.85%); type: functional; summary of the method: as §3
K562 [18] = assay: Induction of apoptosis in human K562 cells assessed as early apoptotic cells after 24 hrs by annexin V-FITC/propidium iodide staining based flow cytometry (reference value: 8.09%); type: functional; summary of the method: as §3
K562 [19] = assay: Induction of apoptosis in human K562 cells assessed as necrotic cells after 72 hrs by annexin V-FITC/propidium iodide staining based flow cytometry (reference value: 7.23%); type: functional; summary of the method: as §3
K562 [20] = assay: Induction of apoptosis in human K562 cells assessed as late apoptotic cells after 72 hrs by annexin V-FITC/propidium iodide staining based flow cytometry (reference value: 5.24%); type: functional; summary of the method: as §3
K562 [21] = assay: Induction of apoptosis in human K562 cells assessed as living cells after 72 hrs by annexin V-FITC/propidium iodide staining based flow cytometry (reference value: 84.31%); type: functional; summary of the method: as §3
K562 [22] = assay: Induction of apoptosis in human K562 cells assessed as early apoptotic cells after 72 hrs by annexin V-FITC/propidium iodide staining based flow cytometry (reference value: 3.22%); type: functional; summary of the method: as §3
K562 [23] = assay: Induction of apoptosis in human K562 cells assessed as Bcl2 protein level after 24 hrs by Western blotting method (reference value: 22.81%); type: functional
K562 [24] = assay: Induction of apoptosis in human K562 cells assessed as Bax protein level after 24 hrs by Western blotting method (reference value: 16.13%); type: functional
K562 [25] = assay: Induction of apoptosis in human K562 cells assessed as caspase 3 level after 24 hrs by Western blotting method (reference value: 42.77%); type: functional
K562 [26] = assay: Induction of apoptosis in human K562 cells assessed as cleaved PARP level after 24 hrs by Western blotting method (reference value: 36.17%); type: functional
K562 [27] = assay: Induction of apoptosis in human K562 cells assessed as Bcl2 protein level after 72 hrs by Western blotting method (reference value: 7.90%); type: functional
K562 [28] = assay: Induction of apoptosis in human K562 cells assessed as Bax protein level after 72 hrs by Western blotting method (reference value: 32.81%); type: functional
K562 [29] = assay: Induction of apoptosis in human K562 cells assessed as caspase 3 level after 72 hrs by Western blotting method (reference value: 17.05%); type: functional
K562 [30] = assay: Induction of apoptosis in human K562 cells assessed as cleaved PARP level after 72 hrs by Western blotting method (reference value: 18.36%); type: functional
MCF7 = assay: Antiproliferative activity against human MCF7 cells after 72 hrs by MTT assay; type: functional, cell-based; settings: MCF7, 72 h; summary of the method: as §1

SMILES: Cl.NC(=O)c1csc([C@@H]2O[C@H](CO)[C@@H](O)[C@H]2N)n1
- IC50 (K562 [1]; k562): > 100000 nM
- IC50 ([2]; hl-60): 20 nM
- IC50 (Raji): 9280 nM
- IC50 (HeLa): > 100000 nM
- Activity (K562 [3]): 2.61%
- Activity (K562 [4]): 11.13%
- Activity (K562 [5]): 35.02%
- Activity (K562 [6]): 44.32%
- Activity (K562 [7]): 47.22%
- Activity (K562 [8]): 33.29%
- Activity (K562 [9]): 15.16%
- Activity (K562 [10]): 11.26%
- Activity (K562 [11]): 10.71%
- Activity (K562 [12]): 30.26%
- Activity (K562 [13]): 3.6%
- Activity (K562 [14]): 6.22%
- Activity (K562 [15]): 5.11%
- Activity (K562 [16]): 7.67%
- Activity (K562 [17]): 78.24%
- Activity (K562 [18]): 8.99%
- Activity (K562 [19]): 6.88%
- Activity (K562 [20]): 66.3%
- Activity (K562 [21]): 4.53%
- Activity (K562 [22]): 22.33%
- Activity (K562 [23]): 16.22%
- Activity (K562 [24]): 2.16%
- Activity (K562 [25]): 16.6%
- Activity (K562 [26]): 66.48%
- Activity (K562 [27]): 14.5%
- Activity (K562 [28]): 81.99%
- Activity (K562 [29]): 11.52%
- Activity (K562 [30]): 24.41%

SMILES: NC(=O)c1csc([C@@H]2O[C@H](CO)[C@@H](O)[C@H]2O)n1 [TIAZOFURIN]
- IC50 (K562 [1]; Homo sapiens, K562, 72 h): 1890 nM
- IC50 ([2]; Homo sapiens, HL-60, 72 h): 190 nM
- IC50 (MCF7): 1780 nM
- Activity (K562 [3]): 2.22%
- Activity (K562 [4]): 24.99%
- Activity (K562 [5]): 37.08%
- Activity (K562 [6]): 35.66%
- Activity (K562 [7]): 53.16%
- Activity (K562 [8]): 33.62%
- Activity (K562 [9]): 7.55%
- Activity (K562 [10]): 5.74%
- Activity (K562 [11]): -0.34%
- Activity (K562 [12]): 13.71%
- Activity (K562 [13]): 3.76%
- Activity (K562 [14]): 10.71%
- Activity (K562 [15]): 5.27%
- Activity (K562 [16]): 11.58%
- Activity (K562 [17]): 79.36%
- Activity (K562 [18]): 3.79%
- Activity (K562 [19]): 13.76%
- Activity (K562 [20]): 15.58%
- Activity (K562 [21]): 41.24%
- Activity (K562 [22]): 29.42%
- Activity (K562 [23]): 16.16%
- Activity (K562 [24]): 37.25%
- Activity (K562 [25]): 47.68%
- Activity (K562 [26]): 57.93%
- Activity (K562 [27]): 27.2%
- Activity (K562 [28]): 111.01%
- Activity (K562 [29]): 15.38%
- Activity (K562 [30]): 44.51%
